Screens: PubChem BioAssay, several laboratories
HCV NS3 hel inh = inhibitors of Hepatitis C virus NS3 helicase. actives 0.56% (n = 290,000). inhibition, % at 10.9 µM. NS3 helicase DNA unwinding, Cy5 molecular beacon fluorescence;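 active = inhibition above the mean of all tested compounds plus 3 SD, set per campaign, cut at about 35% in these data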;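 also: 0% = DMSO wells and 100% = thioflavine S control wells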
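Assay system: hepatitis C virus NS3 helicase domain fragment enzyme. Also added: annealed dual-labelled DNA beacon duplex, ATP-started. Timing: 1 h reaction at 25 °C, ATP-initiated. Technique: Cy5 fluorescence at 0 and 60 min, beacon hairpin quenching. Evaluation: % inhibition of unwinding. Replication: one well per compound.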
HSF1 activator = increases HSF-1 driven luciferase reporter signal; NIH3T3-HGL HSF-1 luciferase reporter, MG132, 8 h; 100% = twice DMSO control signal; activation, % at 9 µM; actives 1.7% (n = 300,000);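 active = mean replicate activation of at least 50% with a set share of replicates each reaching 50%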;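 also: 0% = median of the neutral control wells and 100% = twice that signal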
FID counter = counter-screen for HCV NS3 helicase inhibitors: DNA intercalator displacement | DNA fluorescent intercalator displacement, fluorescence | actives 0.17% (n = 290,000) | inhibition, % at 7.9 µM; in the data active = inhibition above about 37%;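 also: 0% = vehicle and 100% = reference compound; higher means more ethidium bromide displaced from hairpin DNA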
HSF1 inhib = HSF1 inhibition. NIH3T3-HGL HSE-luciferase, MG132-induced, luminescence 8 h; active compounds read low. activity change, negative = inhibition, % at 7.5 µM (by protocol). actives 0.77% (n = 300,000);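 active = more than half of replicate wells show activity change below -50%, luminescence cut by over half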;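 also: luciferase reports HSF-1 transcriptional activity via heat shock element; 0% = median of DMSO wells and -100% = zero luminescence signal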
HCV core dimer = blocks dimerization of HCV core protein. actives 0.33% (n = 300,000). inhibition, % at 5 µM. TR-FRET GST/Flag-core106 dimerization, 1536-well. AID 1899;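 active = inhibition above the mean of all tested compounds plus 3 SD, set per screening campaign, cut at about 45% in these data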
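assay system = GST-tagged and Flag-tagged HCV core protein residues 1-106 | controls = unlabelled core106 and no-GST-core106 wells | incubation = compound-protein-antibody incubation 4 h at 22.5 °C | probe or stimulus = Eu donor and XL665 acceptor anti-tag antibodies | read-out = % inhibition based on acceptor/donor emission ratio | signal = TR-FRET 671 and 617 nm emission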
HSP90 inh = inhibitors of HSP90 luciferase refolding in rabbit reticulocyte lysate | luciferase refolding luminescence, 3 h | inhibition, % at 5.6 µM | actives 0.91% (n = 290,000);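 active = inhibition above the screen-wide mean plus 3 SD, computed separately per campaign, cut at about 16% in these data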;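 also: 0% = DMSO wells and 100% = 60 µM geldanamycin wells; inhibitors lower the luminescence because luciferase stays unfolded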
Starred values were filed as active, the others as inactive; / = no result shown. Most compounds without a hit are left out; they make up all but 3.9% or so of the library.

SMILES	HCV NS3 hel inh	HSF1 activator	FID counter	HSF1 inhib	HCV core dimer	HSP90 inh
N/C(=N\OC(=O)COc1ccc(Cl)cc1Br)c1cccnc1	-19	42	3	39	1	2
O=C(CCc1nnc(CCCCc2ccccc2)o1)NCCN1CCCCC1=O	7	58*	-23	14	-5	3
COc1ccc(C(C)N2CC34C=CC(O3)C(C(=O)O)C4C2=O)cc1 (centres undefined)	-4	-69	-3	-64*	1	-2
CC(=O)Nc1cccc(C(=O)N/N=C/c2cccnc2)c1	3	-1	-5	-2	1	2
N#CC1=C(N)OC2=C(C(=O)CCC2)C1c1cc2c(cc1Cl)OCO2 (centres undefined)	-1	-17	-2	-13	1	3
COc1ccc(CC(=O)OCC(=O)N2CCCc3ccccc32)cc1	/	1	/	-2	0	/
COc1ccc(NS(=O)(=O)c2cccc(C(=O)NNC(=O)CNC(=O)c3ccccc3F)c2)cc1	/	-5	/	-4	-3	/
O=[N+]([O-])c1ccc(-n2nnnc2-c2ccccc2)cc1	0	-50	-4	-29	3	-1
Cc1cc(C(=O)COC(=O)c2ccc3c(c2)NC(=O)CS3)c(C)n1CCc1ccc(Cl)cc1	-6	18	-5	4	48*	2
CC(=O)N(C)c1ccc(OCC(O)Cn2c3ccc(Cl)cc3c3cc(Cl)ccc32)cc1 (centres undefined)	-9	59*	-7	38	8	2
Cc1nnc(SCC(=O)Nc2nsc(-c3ccc(C(C)(C)C)cc3)n2)s1	3	51*	-29	22	1	-1
COc1ccc2c(CC(=O)NCc3cccs3)coc2c1	15	9	-5	13	12	-1
CS(=O)(=O)c1ccc(S(=O)CC(=O)OCc2ccccc2)c([N+](=O)[O-])c1 (centres undefined)	-1	-94	2	-94*	/	-1
COc1ccc(-c2nn(-c3ccccc3)cc2/C=C(/C#N)C(N)=O)cc1[N+](=O)[O-]	4	-21	2	-14	47*	1
CC1CN=C(N(C(=O)Nc2ccccc2)c2ccc(S(=O)(=O)N3CCOCC3)cc2)S1 (centres undefined)	-10	23	2	-2	1	0
COc1ccccc1N1CCN(C(=O)c2ccc(COc3cccc4c3OC(C)(C)C4)cc2)CC1	/	2	/	3	5	/
Cc1oc(-c2cccc(Cl)c2)nc1CN1CCCC(C(=O)NCc2ccco2)C1 (centres undefined)	-9	12	2	4	1	1
S=C(NCc1ccccn1)Nc1ccccc1Cl	-5	63*	-1	36	-5	-1
Cc1ccc2c(c1)c1c3n2CCN(CC(O)CNC(C)C)C3CCC1 (centres undefined)	-29	-1	45*	-14	-18	2
Cc1cc(C)c(NC(=O)CSc2nnnn2-c2cccnc2)c(C)c1	3	1	-7	-2	2	-3
CN(C)Cc1cn(CCC(=O)O)c2ccccc12	4	2	0	0	-1	-4
O=c1sc(/C=N/Nc2ccccc2)c(Cl)n1Cc1ccccc1	2	149*	-1	119	0	3
O=C(NC(=S)Nc1ccc(N2CCCCC2)c(Cl)c1)c1ccc2c(c1)OCCO2	2	-64	-1	-60*	0	2
O=C(Oc1cc(=O)oc2c1c(=O)n1c3c(cccc23)CC1)c1ccc(F)cc1	-4	-75	1	-67*	8	-2
O=C1CN(C(=O)c2ccc(Br)o2)C(c2ccc(F)cc2)c2cc(Cl)ccc2N1 (centres undefined)	-5	55*	-18	29	-1	2
SMILES	HCV NS3 hel inh	HSF1 activator	FID counter	HSF1 inhib	HCV core dimer	HSP90 inh
Cc1ccc(NC(=O)N2CCCC2C(=O)Nc2c(C)cc(C)cc2C)cc1 (centres undefined)	-6	57*	-17	20	2	-1
O=C(NNC(=S)Nc1ccccc1)c1ccc(O)cc1	10	57*	-3	33	-5	-1
COc1ccc(N2CCN(C(=O)CNS(=O)(=O)c3ccc(C)cc3)CC2)cc1	-7	-1	-22	-5	-4	-1
CC(=O)c1nn(-c2cccc(Br)c2)cc1C(=O)c1ccc(Cl)cc1	-2	84*	-4	43	-1	7
NC(Cc1c[nH]c2ccccc12)C(=O)NCc1ccco1 (centres undefined)	-1	-1	1	-6	2	2
O=C(NCCCN1CCOCC1)c1ccc(CSc2ccc(Cl)cc2)cc1	-74	5	38*	9	2	-1
COc1ccc2oc(=O)c(N3C(=O)c4ccccc4C3=O)cc2c1	8	-72	-4	-66*	1	2
COc1ccc(C(=O)OCc2csc(C)n2)c(O)c1	5	65*	-14	26	-1	0
NC(=O)c1ccc(NC(=O)C#Cc2ccccc2)cc1	1	61*	-7	51	3	0
COc1cc2c(cc1OC)C(C(=O)NC1CC1)C1c3ccccc3CCN1C2=O (centres undefined)	8	-68	-12	-61*	2	0
Cn1ccnc1C(O)c1ccccc1 (centres undefined)	-2	7	0	-13	-1	-1
N=C1C(c2nc(-c3ccc(Br)cc3)cs2)=C(O)CN1NC(=O)c1ccc([N+](=O)[O-])cc1	9	-8	0	-2	53*	-3
Cc1ccc2cc(/C=C/C(=O)c3ccco3)c(Cl)nc2c1	7	119*	-21	68	6	0
CCOc1ccc(NS(=O)(=O)c2ccc3[nH]c(=O)[nH]c3c2)cc1	0	5	2	-11	-6	-2
c1csc(-c2ccc3ccccc3n2)c1	3	31	3	22	10	-2
COc1ccc(-n2c3c(cc(C(=O)NCC(=O)c4ccccc4)c2=O)C(=O)CC(C)(C)C3)cc1	7	-3	-35	-6	-1	3
Cc1ccc(O)c(NC(=O)c2onc(C)c2Cl)c1	30	155*	-8	98	-13	0
Cc1ccc2nc3c(cc(C(=O)NCCc4ccccc4)c(=N)n3CCN3CCOCC3)c(=O)n2c1	0	15	-16	1	9	4
O=C(Nc1ccc(Cl)cn1)Nc1ccc(Cl)cn1	3	28	-1	9	-13	0
COc1cc(C2C(C#N)=C(N)N(N(C)C)C3=C2C(=O)CC(C)(C)C3)ccc1O (centres undefined)	-5	-80	-11	-76*	8	-3
O=C(NCc1ccc(C(F)(F)F)cc1)C1CC(c2ccc(C(F)(F)F)cc2)=NO1 (centres undefined)	/	-1	/	-5	-7	/
C/C=C/Cn1c(N2CCCCCC2)nc2c1c(=O)[nH]c(=O)n2C	-7	6	0	-10	-3	0
Cc1ccc(-c2noc(C3CCCN(C(=O)c4cccc([N+](=O)[O-])c4)C3)n2)o1 (centres undefined)	13	29	-19	23	-3	1
COc1ccc(-n2c(C)cc(/C=C3\SC(=S)NC3=O)c2C)cc1	14	19	8	11	-32	1
